Test results published in ChEMBL document CHEMBL5058577, “EUbOPEN Chemogenomics Library 2 (Multiplex)” (2022).

Test system: U2OS
Test: Multiplex assay against U2OS
Assay type: toxicity, cell-based
Settings: human
Summary of the method: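 Live cells were stained at seeding with Hoechst33342, BioTracker Green Microtubule Cytoskeleton Dye, MitoTracker Red and Annexin V Alexa Fluor 680, then imaged on a CQ1 microscope at 37°C and 5% CO2 after compound addition. CellPathfinder machine-learning gating split cells into Hoechst high-intensity objects or normal cells. Normal cells were split into healthy, pyknosed or fragmented nuclei, and pyknosed cells into mitotic or apoptotic. Tubulin, mitochondrial-mass and membrane-permeability phenotypes are per cents of healthy-nucleus cells.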

[1] = 12 h, 1 µM, compound concentration 1 uM, replicate 1
[2] = 12 h, 1 µM, compound concentration 1 uM, replicate 2
[3] = 12 h, 10 µM, compound concentration 10 uM, replicate 1
[4] = 12 h, 10 µM, compound concentration 10 uM, replicate 2
[5] = 24 h, 1 µM, compound concentration 1 uM, replicate 1
[6] = 24 h, 1 µM, compound concentration 1 uM, replicate 2
[7] = 24 h, 10 µM, compound concentration 10 uM, replicate 1
[8] = 24 h, 10 µM, compound concentration 10 uM, replicate 2
[9] = 48 h, 1 µM, compound concentration 1 uM, replicate 1
[10] = 48 h, 1 µM, compound concentration 1 uM, replicate 2
[11] = 48 h, 10 µM, compound concentration 10 uM, replicate 1
[12] = 48 h, 10 µM, compound concentration 10 uM, replicate 2

C[C@H](N)COC(=O)[C@@H](CCCCN)NC(=O)Cc1c(-c2ccc3ccccc3c2)[nH]c2c1ccc1ccccc12
Population Apoptotic (%) [1]: 73%
Population Fragmented Nuclei (%) [1]: 26%
Population Healthy Nuclei (%) [1]: 66%
Population Hoechst High Intensity Objects (%) [1]: 3%
Population Membrane Permeable-Phenotype (%) [1]: 6%
Population Mitochondria Different-Phenotype (%) [1]: 3%
Population Mitotic Cells (%) [1]: 26%
Population Normal (%) [1]: 96%
Population Pyknosed Nuclei (%) [1]: 6%
Population Tubulin-Different-Phenotype (%) [1]: 3%
Total Cell Count [1]: 244
Population Apoptotic (%) [2]: 75%
Population Fragmented Nuclei (%) [2]: 14%
Population Healthy Nuclei (%) [2]: 78%
Population Hoechst High Intensity Objects (%) [2]: 0%
Population Membrane Permeable-Phenotype (%) [2]: 4%
Population Mitochondria Different-Phenotype (%) [2]: 2%
Population Mitotic Cells (%) [2]: 25%
Population Normal (%) [2]: 99%
Population Tubulin-Different-Phenotype (%) [2]: 4%
Total Cell Count [2]: 128
Population Apoptotic (%) [3]: 78%
Population Fragmented Nuclei (%) [3]: 23%
Population Healthy Nuclei (%) [3]: 69%
Population Hoechst High Intensity Objects (%) [3]: 2%
Population Membrane Permeable-Phenotype (%) [3]: 5%
Population Mitochondria Different-Phenotype (%) [3]: 1%
Population Mitotic Cells (%) [3]: 21%
Population Normal (%) [3]: 97%
Population Pyknosed Nuclei (%) [3]: 7%
Population Tubulin-Different-Phenotype (%) [3]: 3%
Total Cell Count [3]: 279
Population Apoptotic (%) [4]: 50%
Population Fragmented Nuclei (%) [4]: 24%
Population Healthy Nuclei (%) [4]: 73%
Population Hoechst High Intensity Objects (%) [4]: 0%
Population Membrane Permeable-Phenotype (%) [4]: 17%
Population Mitochondria Different-Phenotype (%) [4]: 3%
Population Mitotic Cells (%) [4]: 50%
Population Normal (%) [4]: 100%
Population Pyknosed Nuclei (%) [4]: 1%
Population Tubulin-Different-Phenotype (%) [4]: 5%
Total Cell Count [4]: 106
Population Apoptotic (%) [5]: 83%
Population Fragmented Nuclei (%) [5]: 22%
Population Healthy Nuclei (%) [5]: 68%
Population Hoechst High Intensity Objects (%) [5]: 2%
Population Membrane Permeable-Phenotype (%) [5]: 3%
Population Mitochondria Different-Phenotype (%) [5]: 1%
Population Mitotic Cells (%) [5]: 16%
Population Normal (%) [5]: 97%
Population Pyknosed Nuclei (%) [5]: 8%
Population Tubulin-Different-Phenotype (%) [5]: 2%
Total Cell Count [5]: 292
Population Apoptotic (%) [6]: 90%
Population Fragmented Nuclei (%) [6]: 16%
Population Healthy Nuclei (%) [6]: 77%
Population Hoechst High Intensity Objects (%) [6]: 1%
Population Membrane Permeable-Phenotype (%) [6]: 6%
Population Mitotic Cells (%) [6]: 10%
Population Normal (%) [6]: 98%
Population Pyknosed Nuclei (%) [6]: 5%
Population Tubulin-Different-Phenotype (%) [6]: 3%
Total Cell Count [6]: 170
Population Apoptotic (%) [7]: 81%
Population Fragmented Nuclei (%) [7]: 19%
Population Healthy Nuclei (%) [7]: 73%
Population Hoechst High Intensity Objects (%) [7]: 2%
Population Membrane Permeable-Phenotype (%) [7]: 5%
Population Mitochondria Different-Phenotype (%) [7]: 1%
Population Mitotic Cells (%) [7]: 18%
Population Normal (%) [7]: 97%
Population Pyknosed Nuclei (%) [7]: 6%
Population Tubulin-Different-Phenotype (%) [7]: 2%
Total Cell Count [7]: 337
Population Apoptotic (%) [8]: 100%
Population Fragmented Nuclei (%) [8]: 17%
Population Healthy Nuclei (%) [8]: 79%
Population Membrane Permeable-Phenotype (%) [8]: 11%
Population Mitochondria Different-Phenotype (%) [8]: 3%
Population Mitotic Cells (%) [8]: 0%
Population Pyknosed Nuclei (%) [8]: 2%
Population Tubulin-Different-Phenotype (%) [8]: 6%
Total Cell Count [8]: 142
Population Apoptotic (%) [9]: 79%
Population Fragmented Nuclei (%) [9]: 16%
Population Healthy Nuclei (%) [9]: 78%
Population Hoechst High Intensity Objects (%) [9]: 1%
Population Membrane Permeable-Phenotype (%) [9]: 2%
Population Mitochondria Different-Phenotype (%) [9]: 2%
Population Mitotic Cells (%) [9]: 20%
Population Normal (%) [9]: 98%
Population Pyknosed Nuclei (%) [9]: 5%
Population Tubulin-Different-Phenotype (%) [9]: 2%
Total Cell Count [9]: 440
Population Apoptotic (%) [10]: 73%
Population Fragmented Nuclei (%) [10]: 17%
Population Healthy Nuclei (%) [10]: 73%
Population Hoechst High Intensity Objects (%) [10]: 2%
Population Membrane Permeable-Phenotype (%) [10]: 3%
Population Mitochondria Different-Phenotype (%) [10]: 4%
Population Mitotic Cells (%) [10]: 26%
Population Normal (%) [10]: 97%
Population Pyknosed Nuclei (%) [10]: 8%
Population Tubulin-Different-Phenotype (%) [10]: 1%
Total Cell Count [10]: 231
Population Apoptotic (%) [11]: 90%
Population Fragmented Nuclei (%) [11]: 14%
Population Healthy Nuclei (%) [11]: 74%
Population Hoechst High Intensity Objects (%) [11]: 4%
Population Membrane Permeable-Phenotype (%) [11]: 6%
Population Mitochondria Different-Phenotype (%) [11]: 1%
Population Mitotic Cells (%) [11]: 9%
Population Normal (%) [11]: 95%
Population Pyknosed Nuclei (%) [11]: 10%
Population Tubulin-Different-Phenotype (%) [11]: 2%
Total Cell Count [11]: 505
Population Fragmented Nuclei (%) [12]: 16%
Population Healthy Nuclei (%) [12]: 77%
Population Membrane Permeable-Phenotype (%) [12]: 16%
Population Mitochondria Different-Phenotype (%) [12]: 2%
Population Mitotic Cells (%) [12]: 10%
Population Pyknosed Nuclei (%) [12]: 5%
Population Tubulin-Different-Phenotype (%) [12]: 6%
Total Cell Count [12]: 184
